Test system: MS2 coat protein
Test: apparent Kd, MS2 coat protein; higher = weaker binding; RNA-MaP array; tryptophan 2.4 mM where present
How it was run: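 Stalled E. coli RNA polymerase transcribed the designs on Illumina sequencing-chip clusters. SNAP-549-labelled MS2 coat protein was titrated from 0.7 or 1.5 nM, doubling to 3 µM, without and then with constant ligand, in 100 mM Tris-HCl pH 7.5, 80 mM KCl, 4 mM MgCl2, BSA, DTT, yeast tRNA and Tween-20. Per-cluster binding curves were fitted to green signal normalised to red-channel RNA signal and control-cluster median Fmax. The apparent Kd is the median of the filtered fits.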

[1] = designed as: ON switch for tryptophan, no ligand
[2] = ligand present: tryptophan, designed as: ON switch for tryptophan
[3] = designed as: OFF switch for tryptophan, no ligand
[4] = ligand present: tryptophan, designed as: OFF switch for tryptophan

Sequence | apparent Kd [1] | apparent Kd [2] | apparent Kd [3] | apparent Kd [4]
CGAUAUAAGACGGCCGCCACUAUUAUGUAACAAAAUAAACAUGAGGAUCACCCAUGUACAUGGGAUAGGACCGGGUCCAAUAACG | 112 nM | 58.2 nM | – | –
AGCACUGUGACGGCCGCCACUACAUAUAGGGUGGUCAGGCCCAUAAUACAUGAGGAUCACCCAUGUAGGACCGGGUCUCAGUGCA | – | – | 16.8 nM | 12.1 nM
ACAGGUACGCCUAUUAAAAUAAAACACCUACGAGGACCGGUACGGCCGCCACUCGGGUGACAUGAGGAUCACCCAUGUGGCUAAA | 394 nM | 155 nM | – | –
AAUGUAUGGCACAUGAGGAUCACCCAUGUGCGAGGACCGGUACGGCCGCCACUCGGUCGGUGGUUAAUGAAGCUAUACAUUAAUG | – | – | 40 nM | 57.7 nM
GCAACGCUGUCGGCCGCCACUUUUACAUUGGCCGUGCUGUCUCUACAUGAGGAUCACCCAUGUGGAAGGACCGGGACAGCACACU | – | – | 29 nM | 64 nM
AUAUAUACAUGAGGAUCACCCAUGUUAUUUCGAGGACCGGUACGGCCGCCACUCGAUAGAGUAGAAGUAAAUUUUGUUACAUGUA | 11.1 nM | 11.4 nM | – | –
GUAUAUUGAAAACAAUAUACAGUGGGUGAACGAGGACCGGUACGGCCGCCACUCGGACAUGAGGAUCACCCAUGUCCAUGUGAAA | – | – | 17 nM | 35.2 nM
GGUACAUGAGGAUCACCCAUGUAUUAGUGCCGAGGACCGGUACGGCCGCCACUCGCUUCACAUGAGGAUCACCCAUGUGUCACAG | 32 nM | 40.8 nM | – | –
CAAAUAAGAACAAACAAAUAACGGUUUUCGCGAGGACCGGUACGGCCGCCACUCGUGUGAAAUAACACAUGAGGAUCACCCAUGU | 36.1 nM | 20.6 nM | – | –
AAUUAUCAGUCGGCCGCCACUGACACAUGAGGAUCACCCAUGUAACUUGGGUUAAAUUUACUGAACAGGACCGGGACAAAGGCUA | – | – | 179 nM | 236 nM
AUUGUGAAGUCGGCCGCCACUGCAUAGUUUAACCACAUGUAACAUGAGGAUCACCCAUGUAAUGACAGGACCGGGACAAUAGUAA | 28 nM | 21.1 nM | – | –
AUACAUGAGGAUCACCCAUGUGAUGGCCGGCGAGGACCGGUACGGCCGCCACUCGUGAUCCGUCCUGAGAGCAAAGCCCUCAACA | 82.1 nM | 102 nM | – | –
UACUUGCUGACGGCCGCCACUAGAACAUGAGGAUCACCCAUGUAUCUAGUGGCAAUCCUCAUGACUAGGACCGGGUCAGCAAGAU | – | – | 9.71 nM | 9.56 nM
UAUAGUACCAGACAUGAGGAUCACCCAUGUCGAGGACCGGUACGGCCGCCACUCGGCAGUUUGCGUCCUCAGGUACUCCGGGUCA | – | – | 13.9 nM | 16.6 nM
AGCGUUCGGUUUAUGCCGGACAAUGGGUGACGAGGACCGGUACGGCCGCCACUCGGGCGCCCGGUUACAUGAGGAUCACCCAUGU | 258 nM | 30.1 nM | – | –
GGCAAGCGAGACAUGAGGAUCACCCAUGUUCGAGGACCGGUACGGCCGCCACUCGGUGGACUCAUGGUAAAGCCGGUGAGCCAAA | 34.6 nM | 74.3 nM | – | –
UCAUAAGUACCGGUCCUCAGAUCCUCAUGACGAGGACCGGUACGGCCGCCACUCGAAACAUGAGGAUCACCCAUGUAAUAAUAUU | – | – | 21.3 nM | 19 nM
